From ChEMBL document CHEMBL1145371, “Synthesis and preliminary evaluation of mono-[123I]iodohypericin monocarboxylic acid as a necrosis avid imaging agent” (Bioorg Med Chem Lett, 2007)
Values joined by “and” are separate entries in the source; they are usually repeats but may differ in a detail not shown here. Equal entries are not always repeated. One block for each compound: values may come before it.

Legend:
[1] = tested on: Liver; assay: Biodistribution in liver of NMRI muse at 185 KBq, iv after 4 hrs; assay type: ADME, organism-based; conditions: mouse, in vivo
[2] = tested on: Blood; assay: Biodistribution in blood of NMRI mouse at 185 KBq, iv after 30 mins; assay type: ADME, organism-based; conditions: in vivo, 0.5 h
[3] = tested on: Kidney; assay: Biodistribution in kidney of NMRI mouse at 185 KBq, iv after 30 mins; assay type: ADME, organism-based; conditions: in vivo, 0.5 h
[4] = tested on: Urinary bladder; assay: Biodistribution in bladder of NMRI mouse at 185 KBq, iv after 4 hrs; assay type: ADME, organism-based; conditions: in vivo
[5] = Partition coefficient, log P of the compound; assay type: physicochemical; conditions: octanol/water
Procedure, shortened: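 Octanol/buffer partitioning against 0.025 M phosphate buffer, pH 7.4; log P reported as mean ± deviation of n = 6 determinations.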

[6] = Biodistribution in carcass of NMRI mouse at 185 KBq, iv after 24 hrs; assay type: ADME, organism-based; conditions: in vivo
[7] = tested on: Brain; assay: Biodistribution in brain of NMRI mouse at 185 KBq, iv after 30 mins; assay type: ADME, organism-based; conditions: in vivo, 0.5 h
[8] = tested on: Liver; assay: Biodistribution in liver of NMRI mouse at 185 KBq, iv after 30 mins; assay type: ADME, organism-based; conditions: in vivo, 0.5 h
[9] = tested on: Urinary bladder; assay: Biodistribution in bladder of NMRI mouse at 185 KBq, iv after 24 hrs; assay type: ADME, organism-based; conditions: in vivo
[10] = Biodistribution in intestine + faeces of NMRI mouse at 185 KBq, iv after 4 hrs; assay type: ADME, organism-based; conditions: in vivo
[11] = Biodistribution in spleen + pancreas of NMRI mouse at 185 KBq, iv after 30 mins; assay type: ADME, organism-based; conditions: in vivo, 0.5 h
[12] = Biodistribution in carcass of NMRI mouse at 185 KBq, iv after 30 mins; assay type: ADME, organism-based; conditions: in vivo, 0.5 h
[13] = tested on: Brain; assay: Biodistribution in brain of NMRI mouse at 185 KBq, iv after 4 hrs; assay type: ADME, organism-based; conditions: in vivo
[14] = tested on: Blood; assay: Biodistribution in blood of NMRI mouse at 185 KBq, iv after 24 hrs; assay type: ADME, organism-based; conditions: in vivo
[15] = tested on: Kidney; assay: Biodistribution in kidney of NMRI mouse at 185 KBq, iv after 24 hrs; assay type: ADME, organism-based; conditions: in vivo
[16] = tested on: Brain; assay: Biodistribution in brain of NMRI mouse at 185 KBq, iv after 24 hrs; assay type: ADME, organism-based; conditions: in vivo
[17] = Biodistribution in intestine + faeces of NMRI mouse at 185 KBq, iv after 30 mins; assay type: ADME, organism-based; conditions: in vivo, 0.5 h
[18] = tested on: Urinary bladder; assay: Biodistribution in bladder of NMRI mouse at 185 KBq, iv after 30 mins; assay type: ADME, organism-based; conditions: in vivo, 0.5 h
[19] = tested on: Blood; assay: Biodistribution in blood of NMRI mouse at 185 KBq, iv after 4 hrs; assay type: ADME, organism-based; conditions: in vivo
[20] = Biodistribution in spleen + pancreas of NMRI mouse at 185 KBq, iv after 24 hrs; assay type: ADME, organism-based; conditions: in vivo
[21] = tested on: Kidney; assay: Biodistribution in kidney of NMRI mouse at 185 KBq, iv after 4 hrs; assay type: ADME, organism-based; conditions: in vivo
[22] = tested on: Lung; assay: Biodistribution in lung of NMRI mouse at 185 KBq, iv after 24 hrs; assay type: ADME, organism-based; conditions: in vivo
[23] = Biodistribution in carcass of NMRI mouse at 185 KBq, iv after 4 hrs; assay type: ADME, organism-based; conditions: in vivo
[24] = tested on: Liver; assay: Biodistribution in liver of NMRI mouse at 185 KBq, iv after 24 hrs; assay type: ADME, organism-based; conditions: in vivo
[25] = Biodistribution in intestine + faeces of NMRI mouse at 185 KBq, iv after 24 hrs; assay type: ADME, organism-based; conditions: in vivo

Drug uptake [1]: 22.4 %ID and 13.2 % ID/g | Drug uptake [2]: 3.3 %ID and 1.3 % ID/g | Drug uptake [3]: 2.9 %ID and 4.4 % ID/g | Drug uptake [4]: 7.1 %ID | logP [5]: 1.47 | Drug uptake [6]: 2.8 %ID | Drug uptake [7]: 0 %ID | Drug uptake [8]: 64.4 %ID and 33.7 % ID/g | Drug uptake [9]: 21.1 %ID | Drug uptake [10]: 50.5 %ID | Drug uptake [11]: 1.3 %ID and 3.9 % ID/g | Drug uptake [12]: 13.2 %ID | Drug uptake [13]: 0 %ID | Drug uptake [14]: 0.1 %ID | Drug uptake [15]: 1 %ID and 1.9 % ID/g | Drug uptake [16]: 0 %ID | Drug uptake [17]: 13.2 %ID | Drug uptake [18]: 0.3 %ID | Drug uptake [19]: 1.6 %ID and 0.6 % ID/g | Drug uptake [20]: 0.2 %ID and 0.5 % ID/g | Drug uptake [21]: 2.6 %ID and 4.8 % ID/g | Drug uptake [22]: 0.1 %ID and 0.2 % ID/g | Drug uptake [23]: 10.3 %ID | Drug uptake [24]: 4.7 %ID and 2.7 % ID/g | Drug uptake [25]: 69.4 %ID
SMILES: Cc1cc(O)c2c(=O)c3c(O)cc(O)c4c5c(O)c([123I])c(O)c6c(=O)c7c(O)cc(C(=O)O)c8c1c2c(c34)c(c78)c65

Drug uptake [19]: 28.2 % ID/g
SMILES: Cc1cc(O)c2c(=O)c3c(O)cc(O)c4c5c(O)c([123I])c(O)c6c(=O)c7c(O)cc(C)c8c1c2c(c34)c(c78)c65
